From PubChem BioAssay
Shown are actives, neighbours in structure and some others; about 2.9% of the full set was active somewhere.
TRPC6 activator = mouse TRPC6 channel activators, primary screen, cell-based, HEK293, membrane potential dye. Short transient receptor potential channel 6 (Mus musculus), Q61143. AID 2550, 2010. HEK293-TRPC6 membrane potential dye fluorescence; stronger effect = higher value. 310,000 compounds, 0.13% hits. B-score at 10 µM;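 active means B-score of the integrated fluorescence ratio above library mean plus 3 SD, and starting fluorescence ratio within library mean plus 5 SD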;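 further: higher score means more depolarization so channel activation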
Target sequence (Q61143 whole entry, looked up): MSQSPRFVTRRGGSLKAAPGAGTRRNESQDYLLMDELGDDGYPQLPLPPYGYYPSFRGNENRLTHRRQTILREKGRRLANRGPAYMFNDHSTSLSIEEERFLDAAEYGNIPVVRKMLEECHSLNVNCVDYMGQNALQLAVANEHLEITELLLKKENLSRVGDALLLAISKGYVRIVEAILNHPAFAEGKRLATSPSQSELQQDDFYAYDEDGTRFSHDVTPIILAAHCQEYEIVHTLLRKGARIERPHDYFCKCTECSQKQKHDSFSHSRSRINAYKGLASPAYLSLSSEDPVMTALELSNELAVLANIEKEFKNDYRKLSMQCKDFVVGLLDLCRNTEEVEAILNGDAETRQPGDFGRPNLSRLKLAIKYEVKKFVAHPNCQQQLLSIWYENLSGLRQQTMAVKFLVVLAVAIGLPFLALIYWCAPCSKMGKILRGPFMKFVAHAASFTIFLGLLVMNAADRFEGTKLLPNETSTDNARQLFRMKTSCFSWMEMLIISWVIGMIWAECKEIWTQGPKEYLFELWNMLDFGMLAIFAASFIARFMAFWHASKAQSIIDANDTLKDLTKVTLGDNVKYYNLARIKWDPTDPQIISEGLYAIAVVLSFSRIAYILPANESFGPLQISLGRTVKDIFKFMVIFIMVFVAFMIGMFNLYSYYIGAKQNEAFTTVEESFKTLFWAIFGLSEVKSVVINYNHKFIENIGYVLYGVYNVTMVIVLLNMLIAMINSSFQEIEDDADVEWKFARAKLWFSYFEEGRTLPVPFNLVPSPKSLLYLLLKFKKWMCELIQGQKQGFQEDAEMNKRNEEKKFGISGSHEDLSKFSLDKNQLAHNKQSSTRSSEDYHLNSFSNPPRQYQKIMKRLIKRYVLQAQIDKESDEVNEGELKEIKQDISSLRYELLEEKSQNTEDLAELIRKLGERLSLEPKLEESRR
TRPC4 act = activators of mouse TRPC4 channel, primary screen, Fluo4 calcium, HEK293 TRPC4beta/mu-opioid cells. 310,000 compounds, 0.49% hits. B-score at 10 µM. Fluo4 calcium fluorescence; stronger effect = higher value. Short transient receptor potential channel 4 (Mus musculus), Q9QUQ5;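 active means B-score above 5 SD of library B-scores, and initial fluorescence ratio not above library mean plus 5 SD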;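 further: positive B-score marks a calcium rise read as TRPC4 activation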
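Material: HEK293 stable line with TRPC4beta plus mu-opioid receptor; technique: Fluo4 calcium-sensitive dye fluorescence, kinetic, 1 Hz baseline; timing: Fluo4 dye loading 45 min at room temperature, 110 s recording; controls: assay buffer as low control, maximal DAMGO as high control; read-out: integrated baseline-normalised fluorescence ratio, converted to per-well B score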
TRPC4 inh = inhibitors of mouse TRPC4 channel, primary screen, Fluo4 calcium, HEK293 TRPC4beta/mu-opioid cells. DAMGO-evoked Fluo4 calcium flux; stronger effect = lower value. B-score at 10 µM. Short transient receptor potential channel 4 (Mus musculus), Q9QUQ5. 300,000 compounds, 0.39% hits;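 active means B-score over 3 SD under the library average, no early fluorescence shift, positive overall ratio signal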
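Material: HEK293 cells with stable TRPC4beta plus mu-opioid receptor expression / Probe or stimulus: DAMGO in two steps, submaximal then maximal / Compound: single concentration per test compound / Technique: kinetic Fluo4 fluorescence imaging of calcium influx / Read-out: per-well B score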
TRPC6 inhibitor = mouse TRPC6 channel inhibitors, primary screen, cell-based, HEK293, membrane potential dye. 310,000 compounds, 1.1% hits. B-score at 10 µM. ACh-evoked depolarization; stronger effect = lower value. Short transient receptor potential channel 6 (Mus musculus), Q61143. AID 2553, 2010;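 active means B-score under library mean minus 3 SD, initial fluorescence not abnormally high, positive integrated signal ratio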;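 further: B-score derived from integrated fluorescence ratio over the kinetic read; more negative B-score means stronger inhibition of depolarization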
TRPC4 potent = positive allosteric modulators of TRPC4, primary screen, cell-based, mouse TRPC4beta, HEK293 mu-opioid, Fluo-4 calcium; Short transient receptor potential channel 4 (Mus musculus), Q9QUQ5; DAMGO EC20, Fluo-4 Ca2+ flux; stronger effect = higher value; B-score at 10 µM; 310,000 compounds, 0.42% hits; AID 2227, 2009;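 active means B-score of calcium response area above 5 SD of library B-scores, with initial fluorescence ratio within 5 SD of library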
Kir21 inh = inhibitors of mouse Kir2.1 inward-rectifier potassium channel; Inward rectifier potassium channel 2 (Mus musculus), P35561; HEK293-Kir2.1, FluxOR thallium flux fluorescence; stronger effect = lower value; B-score at 10 µM; 310,000 compounds, 0.85% hits; AID 1672, 2009;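 active means fluorescence ratio B-score at or below minus 3 SD of library scores, with starting-brightness B-score within 2 SD, cut at about -4.2 in these data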;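 further: channel flux triggered by added potassium and thallium sulfate stimulus; B-score of peak minus minimum fluorescence over baseline after thallium stimulus; more negative B-score means stronger Kir2.1 block with less thallium influx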
Each line names hits and unclear results; the compound was inactive in the other large screens.

Clc1ccc(SCCn2ccnc2)cc1	TRPC4 act 63
Clc1ccc(OCCn2ccnc2)c(Cl)c1	TRPC4 potent 14
CN(Cc1ccc(C#CCCO)cc1)CC1CCCN(CCc2ccc(Cl)cc2)C1 (configuration not stated)	Kir21 inh -9.4
COCCn1nnnc1C(c1cccc(OC)c1OC)N1CCN(C(=O)c2ccco2)CC1 (configuration not stated)	none
COc1ccc(OC)c(CN2CCN(C(=O)c3ccc(F)cc3)CC2)c1	none
COc1ccc(CCNC(=O)c2c(-c3ccccc3)noc2C)cc1OC	none
CCOc1ccccc1C1c2[nH]c3ccccc3c2C[C@H]2C(=O)N(C3CCN(Cc4ccccc4)CC3)CC(=O)N12 (some centres not stated)	none
COc1cc(C)c(S(=O)(=O)N2CCCC2)cc1C(C)C	Kir21 inh -4.42
Cc1ccc(NC(=O)NC(=O)CN2C(=O)NC3(CCCCCCC3)C2=O)c(C)c1	TRPC6 inhibitor -5.6
CCCCCc1c(O)nc(SCCN(C)C)[nH]c1=O	TRPC4 act 93
COc1ccc(-c2[nH]c3ccccc3c2SCCNC(=O)c2ccccc2)cc1	none
COc1ccc(C(=O)NCc2nnc(SCC(=O)NO)n2Cc2ccccc2)cc1	none
O=C(NCCN1CCOCC1)c1ccc2c(c1)N(Cc1ccc(F)cc1)C(=O)CS2	TRPC4 inh -7
COCc1c(C#N)c(NCCc2ccccc2)nc(C)c1[N+](=O)[O-]	none
Cc1cc(Nc2ccccc2)nc2cc(O)ccc12	TRPC4 inh -7, Kir21 inh -5.2
CC(C)Cn1c(-c2csc(C(C)C)c2)n[nH]c1=S	TRPC4 potent 13
CC1CC(C)CN(CCCNC(=O)c2csc3c2CCCC3)C1 (configuration not stated)	TRPC4 act 82
NC(=O)COC(=O)c1c2c(nc3ccccc13)CCC2	none
Cc1ccc2cc3cc(C(=O)NCCCN4CCCC4)oc3nc2c1	none
N#CC(C#N)=C1C=CC=CN1/C(=C\c1ccccc1)C(=O)c1cccs1	Kir21 inh -5
CCOC(=O)C1=C(CNCc2ccccc2Cl)NC(=O)NC1c1cccc([N+](=O)[O-])c1 (configuration not stated)	none
O=C(Oc1ccc(C(=S)N2CCOCC2)cc1Cl)c1ccccc1F	Kir21 inh -5.8
COC(=O)C1=C(COc2ccccc2)NC(=O)NC1c1ccc2ccccc2c1 (configuration not stated)	TRPC4 act 45
COc1ccc(C)cc1N(C(=O)c1ccccc1F)c1nc2ccccc2s1	TRPC4 inh -6
COc1ccc(-c2cc(C3CCN(c4cc(Cl)nc(N)n4)CC3)[nH]n2)cc1	TRPC4 potent 38
CN1CCN(S(=O)(=O)c2cc(Cl)c(Cl)cc2Cl)CC1	TRPC4 act 51
CCCc1cc(=O)oc2cc(OCC(=O)NCCc3ccc(S(N)(=O)=O)cc3)ccc12	none
CC(C)C(NC(=O)c1ccccc1)C(=O)NCC(c1ccccc1)N(C)C (configuration not stated)	none
O=C(Oc1ccc(C(=S)N2CCCCC2)cc1)c1ccccc1	Kir21 inh -4.6
CC(Cc1ccccc1)NC(=S)CN1CCCC1=S (configuration not stated)	Kir21 inh -4.59
CN1CCN(c2cc(N3CCN(C(=O)c4ccco4)CC3)c3c4c(onc24)-c2ccccc2C3=O)CC1	none
CN(C)CCNC(=O)c1cc(Sc2ccc(F)cc2)nc2ccccc12	TRPC4 potent 31
COc1ccc(OC)c2c(N3CCN(C)CC3)cc(C(F)(F)F)nc12	none
CCCCOc1ccc(C(C)NC(=O)CCS(=O)(=O)Cc2ccccc2F)cc1 (configuration not stated)	none
COc1ccc2oc(C(=O)NCCc3ccccc3)c(C)c2c1	none
COc1ccc(Br)cc1CNC(C)c1ccccc1 (configuration not stated)	TRPC4 inh -6, Kir21 inh -4.42
COc1ccccc1C1c2ccc3ccccc3c2Oc2ncn(CCN(C)C)c(=N)c21 (configuration not stated)	Kir21 inh -5.2
C/C(=N\Nc1nc2c(s1)CCCC2)c1ccc(Cl)cc1	none
CCOc1ccc(CSC(=N)N)cc1Cl	TRPC4 act 120
CC(=O)c1ccc(Nc2nc(C)cc(C)n2)cc1	none
CCCCN(CC)CCCNC(=O)c1cn(C)c2ccc(S(=O)(=O)N(C)C3CCCCC3)cc2c1=O	TRPC4 potent 12
O=C(COc1ccc(F)cc1Br)N1CCN(c2ncccn2)CC1	none
COc1ccc(C(c2nnnn2C2CCCC2)N2CCN(c3ccccc3)CC2)cc1 (configuration not stated)	TRPC4 inh -6
O=C(O)c1ccccc1NC(=S)NC(=O)c1sc2ccccc2c1Cl	none
O=C(CSc1nnc2scc(-c3ccccc3)n12)c1ccc2c(c1)OCCO2	none
Cc1cc(N2CCOCC2)nc2ccc(NC(=O)CCC(=O)N3CCN(c4ccc(F)cc4)CC3)cc12	none
O=C(Oc1cccc2c(O)cccc12)c1ccccc1	Kir21 inh -5.4
CCC(C(=O)NCCc1c[nH]c2ccc(C)cc12)c1ccccc1 (configuration not stated)	Kir21 inh -4.5
CN1CCN(C(=S)c2cn(Cc3ccc(Br)cc3)c3ccccc23)CC1	none
Cc1ccc(C)c(-n2cc(CNCCc3cnccn3)c(-c3ccccc3)n2)c1	TRPC4 act 108
CC1CN(C(=O)COC(=O)COc2ccc(C#N)cc2)CC(C)O1 (configuration not stated)	none
CCCCOC(=S)NC(=O)c1sc2ccccc2c1Cl	none
Clc1ccc(Cl)c(OCCCCNCc2ccccc2)c1	Kir21 inh -12
Cc1cc(OCc2cc(C(=O)N(C)CC3CCOCC3)no2)cc(C)c1Cl	Kir21 inh -5.1
O=C(CSc1nnnn1-c1cccc2c1CCCC2)N1CCCCC1	Kir21 inh -4.33
CN1C2C=C(N(CCc3ccccc3)C(=O)c3ccc(Cl)cc3)CC1CC2 (configuration not stated)	TRPC4 act 99
Cc1ccc(-c2nnc(N3CCC(C)CC3)c3ccccc23)cc1C	TRPC4 potent 63
O=C1Nc2cc(C(=O)NCCCN3CCCC3)ccc2S/C1=C\c1ccccc1	Kir21 inh -4.9
CCCCCc1ccc(OCCOCCn2c[n+](C)c3ccccc32)c(CCCCC)c1	TRPC4 act 51
CCOc1ccc(NC(=O)c2ccccc2CO)cc1	none
Cc1ccc(OCC(=O)N2CCN(c3nnc(-c4ccc(C)cc4)c4ccccc34)CC2)cc1	none
